According to ChEMBL document CHEMBL1649438, “Activities of ceftobiprole and other cephalosporins against extracellular and intracellular (THP-1 macrophages and keratinocytes) forms of methicillin-susceptible and methicillin-resistant Staphylococcus aureus” (Antimicrob Agents Chemother, 2009):
Converted amounts (≈) assume the structure as drawn.

Experiments:
Staphylococcus aureus [1] = assay: Antimicrobial activity against hospital-acquired vancomycin-intermediate Staphylococcus aureus NRS18 infected in human THP-1 cells assessed as bacterial count per mg of cell protein at high extracellular compound concentration after 24 hrs at pH 5.5; format: functional
Method in brief: (§1)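 Human THP-1 macrophage-like cells were infected with S. aureus to a postphagocytosis inoculum of 1.5 × 10^6 to 3.0 × 10^6 CFU/mg cell protein. Cells were then exposed 24 h to increasing extracellular antibiotic concentrations. Response was the log10 CFU change per mg protein from the postphagocytosis inoculum, n = 3. A Hill function was fitted on log-transformed axes. E0 and Emax were extrapolated to infinitely low and high concentrations. Cs was read by graphical interpolation. Concentrations were expressed as multiples of the broth MIC at pH 5.5 or pH 7.4.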

MecA = biological target: T1, MecA (Staphylococcus aureus, UniProt Q7DHH4); assay: Binding affinity to Staphylococcus aureus ATCC […] PBP2a by Western blotting at pH 7.4 in presence of 100 uM Bocillin FL
T1 sequence (Q7DHH4 whole entry): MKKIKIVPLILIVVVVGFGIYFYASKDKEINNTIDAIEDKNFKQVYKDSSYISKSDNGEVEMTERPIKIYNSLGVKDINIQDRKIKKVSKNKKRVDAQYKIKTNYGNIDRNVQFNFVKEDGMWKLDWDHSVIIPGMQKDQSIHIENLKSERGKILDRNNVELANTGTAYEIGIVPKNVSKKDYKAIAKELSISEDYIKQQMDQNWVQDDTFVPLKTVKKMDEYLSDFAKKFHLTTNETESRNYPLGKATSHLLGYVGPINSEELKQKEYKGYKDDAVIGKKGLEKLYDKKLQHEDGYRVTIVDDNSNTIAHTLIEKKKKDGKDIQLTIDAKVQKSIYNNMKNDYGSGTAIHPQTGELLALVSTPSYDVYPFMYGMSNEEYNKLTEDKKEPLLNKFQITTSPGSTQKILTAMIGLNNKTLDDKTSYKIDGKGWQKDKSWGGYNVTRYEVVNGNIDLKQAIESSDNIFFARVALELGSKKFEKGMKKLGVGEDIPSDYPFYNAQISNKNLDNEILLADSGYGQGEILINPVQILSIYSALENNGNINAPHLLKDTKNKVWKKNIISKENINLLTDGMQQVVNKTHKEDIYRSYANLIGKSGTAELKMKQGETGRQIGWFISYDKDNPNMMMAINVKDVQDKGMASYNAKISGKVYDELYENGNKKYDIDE
Method in brief: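 Soluble truncated PBP 2a (ΔM1-Y23) was expressed in E. coli Rosetta 2(DE3) and purified. It was preincubated 25 min at 37°C with increasing cephalosporin concentrations, then 100 μM Bocillin FL was added for 25 min at 37°C at pH 5.5 or 7.4. Samples were run on SDS-PAGE and blotted with anti-bodipy antibody plus HRP secondary. Bands were detected by chemiluminescence and quantified by densitometry.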

Staphylococcus aureus [2] = assay: Antimicrobial activity against Panton-valentine leucocidin-positive community-acquired methicillin-resistant Staphylococcus aureus N4090440 infected in human THP-1 cells assessed as change in bacterial count after 24 hrs at pH 7.4; format: functional, organism-based; settings: N4090440, THP-1, 24 h
Method in brief: (§2)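 THP-1 human macrophages infected with S. aureus (postphagocytosis inoculum 1.5 × 10^6 to 3.0 × 10^6 CFU/mg cell protein), then incubated 24 h with increasing extracellular antibiotic concentrations. Change in log10 CFU/mg cell protein from the postphagocytosis inoculum, n = 3. Hill function fitted on log-transformed data. Low-concentration value (E0) and high-concentration value (Emax) are extrapolated. Where a pH is given, concentrations are expressed as multiples of the broth MIC at that pH.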

Staphylococcus aureus [3] = assay: Bacteriostatic activity against hospital-acquired vancomycin-intermediate Staphylococcus aureus NRS18 infected in human THP-1 cells assessed as change in bacterial count after 24 hrs at pH 5.5; format: functional
Method in brief: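 Human THP-1 macrophage-like cells were infected with S. aureus; the post-phagocytosis inoculum was 1.5 × 10^6 to 3.0 × 10^6 CFU/mg cell protein. Cells were exposed 24 h to increasing extracellular drug levels. Change in log10 CFU/mg protein from the inoculum was fitted to a Hill function (n = 3). Static concentration was read by graphical interpolation, as a multiple of the pH 5.5 broth MIC.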

Staphylococcus aureus [4] = assay: Bacteriostatic activity against Panton-valentine leucocidin-positive community-acquired methicillin-resistant Staphylococcus aureus STA 228 infected in human THP-1 cells assessed as change in bacterial count after 24 hrs at pH 5.5; format: functional
Method in brief: (§3)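 THP-1 macrophages infected as described previously, with a postphagocytosis inoculum of 1.5 × 10⁶ to 3.0 × 10⁶ CFU/mg cell protein. Cells were exposed 24 h to increasing extracellular antibiotic concentrations. Response is the change in log10 CFU/mg protein from the inoculum (n = 3), fitted to a Hill function. E0 and Emax were extrapolated to infinitely low and high concentrations. EC50 and static concentration (graphical interpolation) are expressed as multiples of the broth MIC at pH 5.5 or 7.4.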

Staphylococcus aureus [5] = assay: Antimicrobial activity against hospital-acquired vancomycin-intermediate Staphylococcus aureus NRS126 infected in human THP-1 cells assessed as change in bacterial count after 24 hrs at pH 5.5; format: functional, organism-based; settings: NRS126, THP-1, 24 h; method in brief: as §3
Staphylococcus aureus [6] = assay: Antimicrobial activity against Panton-valentine leucocidin-positive community-acquired methicillin-resistant Staphylococcus aureus NRS192 infected in human THP-1 cells assessed as change in bacterial count after 24 hrs; format: functional, organism-based; settings: NRS192, THP-1, 24 h; method in brief: as §2
Staphylococcus aureus [7] = assay: Antimicrobial activity against Panton-valentine leucocidin-positive community-acquired methicillin-resistant Staphylococcus aureus isolate MEH2225605 infected in human THP-1 cells assessed as change in bacterial count after 24 hrs at pH 5.5; format: functional, organism-based; settings: isolate MEH2225605, THP-1, 24 h; method in brief: as §2
Staphylococcus aureus [8] = assay: Antimicrobial activity against methicillin-susceptible Staphylococcus aureus NRS52 infected in human THP-1 cells assessed as bacterial count per mg of cell protein at high extracellular compound concentration after 24 hrs at pH 5.5; format: functional; method in brief: as §1
Staphylococcus aureus [9] = assay: Antimicrobial activity against Panton-valentine leucocidin-positive community-acquired methicillin-resistant Staphylococcus aureus STA 44 infected in human THP-1 cells assessed as change in bacterial count after 24 hrs at pH 7.4; format: functional, organism-based; settings: STA 44, THP-1, 24 h; method in brief: as §2
Staphylococcus aureus [10] = assay: Bacteriostatic activity against Panton-valentine leucocidin-positive community-acquired methicillin-resistant Staphylococcus aureus N4042228 infected in human THP-1 cells assessed as change in bacterial count after 24 hrs at pH 5.5; format: functional; method in brief: as §3
Staphylococcus aureus [11] = assay: Antimicrobial activity against hospital-acquired vancomycin-intermediate Staphylococcus aureus NRS18 infected in human THP-1 cells assessed as bacterial count per mg of cell protein at low extracellular compound concentration after 24 hrs at pH 5.5; format: functional; method in brief: as §1
Staphylococcus aureus [12] = assay: Antimicrobial activity against methicillin-susceptible Staphylococcus aureus ATCC 11632 infected in human THP-1 cells assessed as change in bacterial count after 24 hrs at pH 5.5; format: functional, organism-based; settings: ATCC 11632, THP-1, 24 h; method in brief: as §3
Staphylococcus aureus [13] = assay: Antimicrobial activity against Panton-valentine leucocidin-positive community-acquired methicillin-resistant Staphylococcus aureus NRS192 infected in human THP-1 cells assessed as change in bacterial count after 24 hrs at pH 5.5; format: functional, organism-based; settings: NRS192, THP-1, 24 h; method in brief: as §2

How did the log10cfu (Staphylococcus aureus [1]) turn out when `Nc1nc(/C(=N/O)C(=O)N[C@@H]2C(=O)N3C(C(=O)O)=C(/C=C4\CCN([C@@H]5CCNC5)C4=O)CS[C@H]23)ns1` [CEFTOBIPROLE] was run?
The log10cfu was 1.01.

And the IC50 (MecA)?
The IC50 was 8 µM.

What about the EC50 (Staphylococcus aureus [2]) of the same compound?
The EC50 was 0.33 ×MIC.

What about the Activity (Staphylococcus aureus [3]) of the same compound?
The Activity was 1.97 × MIC.

And the Activity (Staphylococcus aureus [4])?
Its Activity is 1.45 × MIC.

And the EC50 (Staphylococcus aureus [5])?
Its EC50 is 0.77 × MIC.

And the EC50 (Staphylococcus aureus [6])?
Its EC50 is 0.7 µg/mL (≈ 1.31 µM).

And the EC50 (Staphylococcus aureus [7])?
The EC50 was 0.54 × MIC.

And the log10cfu (Staphylococcus aureus [8])?
The log10cfu was 1.04.

And the EC50 (Staphylococcus aureus [9])?
The EC50 was 0.33 ×MIC.

And the Activity (Staphylococcus aureus [10])?
Its Activity is 1.45 × MIC.

And the log10cfu (Staphylococcus aureus [11])?
The log10cfu was 2.63.

And the EC50 (Staphylococcus aureus [12])?
The EC50 was 0.41 × MIC.

And the EC50 (Staphylococcus aureus [13])?
Its EC50 is 0.54 × MIC.
